According to ChEMBL document CHEMBL1122260, “Synthesis and biological activity of prostaglandin lactones” (J Med Chem, 1983):
Active and inactive are the calls of the source. The rule behind the calls is not given here.

Columns and labels:
Homo sapiens [1] = species: Homo sapiens; experiment: Plasma hydrolysis following 20 hr incubation with human plasma; type: functional
Summary of the method: (§1)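 Substrates incubated with saline (control), hog liver esterase, or rat, monkey or human blood plasma for 2 h or 20 h; released PGF2α quantified by radioimmunoassay as cross-reactivity with PGF2α antisera. PGF2α itself served as assay positive control. Substrate cross-reaction with the antisera determined separately.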

Rattus norvegicus [2] = experiment: in vivo Urinary excretion of PGF2-alpha metabolite in rats, when administered sc (1 mg/rat) urinary excretion on day. c1(27.2-31.1); type: functional, Urine
Monkey [3] = experiment: Plasma hydrolysis following 2 hr incubation with monkey plasma; type: functional, Cercopithecidae; summary of the method: as §1
Sus scrofa [4] = species: Sus scrofa; experiment: Plasma hydrolysis following 2 h incubation with hog liver esterase; type: functional; summary of the method: as §1
Rattus norvegicus [5] = species: Rattus norvegicus; experiment: Plasma hydrolysis following 2 hr incubation with rat plasma; type: functional; summary of the method: as §1
Gerbillinae [6] = experiment: Gerbil colon stimulation relative to PGE1 (100); Range from (0.3-1); type: functional
Summary of the method: (§2)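 Isolated ascending colon from male gerbils (Meriones unguiculatus) mounted in de Jalon's solution (NaCl 154 mM, KCl 0.54 mM, CaCl2 0.27 mM, NaHCO3 1.78 mM, glucose 5.55 mM); isotonic contractions recorded with linear transducers in 5-mL baths.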

Sus scrofa [7] = species: Sus scrofa; experiment: Plasma hydrolysis following 20 hr incubation with hog liver esterase; type: functional; summary of the method: as §1
Monkey [8] = experiment: Plasma hydrolysis following 20 hr incubation with monkey plasma; type: functional, Cercopithecidae; summary of the method: as §1
Homo sapiens [9] = species: Homo sapiens; experiment: Plasma hydrolysis following 2 hr incubation with human plasma; type: functional; summary of the method: as §1
[10] = Plasma hydrolysis of percent cross reaction of substrate with PGF2-alpha antisera; type: ADME, cell-free; summary of the method: as §1
Rattus norvegicus [11] = experiment: in vivo urinary excretion of PGF2-alpha metabolite in rats, when administered sc (1 mg/rat) urinary excretion on day 2. Range is between (1.2-2.0); type: functional, Urine
Rattus norvegicus [12] = species: Rattus norvegicus; experiment: Plasma hydrolysis following 20 hr incubation with rat plasma; type: functional; summary of the method: as §1
Rattus norvegicus [13] = species: Rattus norvegicus; experiment: Blood pressure potency in rat relative to PGF2-alpha (100); value ranges from (0.3-1); type: functional
Summary of the method: (§3)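 Mature female albino rats, pentobarbital anesthesia (30 mg/kg ip, supplemented as needed), pretreated with atropine sulfate (0.08 mg sc) and pentolinium tartrate (2 mg iv). Test solutions or emulsions injected via femoral vein; carotid arterial pressure recorded by transducer. Change in mmHg (rise or fall) compared with standards: PGE1 for depressor, PGF2α for pressor responses.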

Gerbillinae [14] = experiment: Gerbil colon stimulation relative to PGE1 (100); Ranges from (0.1-0.3); type: functional; summary of the method: as §2
Rattus norvegicus [15] = species: Rattus norvegicus; experiment: Blood pressure potency in rat relative to PGE1 (100); IA means inactive; type: functional, organism-based; summary of the method: as §3
Rattus norvegicus [16] = species: Rattus norvegicus; experiment: Blood pressure potency in rat relative to […]; T denotes toxic; type: organism-based; summary of the method: as §3
Rattus norvegicus [17] = experiment: in vivo urinary excretion of PGF2-alpha metabolite in rats, when administered sc (1 mg/rat) urinary excretion on day 2; type: functional, Urine
Rattus norvegicus [18] = experiment: in vivo urinary excretion of PGF2-alpha metabolite in rats, when administered sc (1 mg/rat) urinary excretion on day 1; type: functional, Urine
Rattus norvegicus [19] = species: Rattus norvegicus; experiment: Blood pressure potency in rat relative to PGE1 (100). Range is between (10-32); type: functional; summary of the method: as §3
Gerbillinae [20] = experiment: Gerbil colon stimulation relative to PGE1 (100); Range is between (0.3-1); type: functional; summary of the method: as §2
Rattus norvegicus [21] = species: Rattus norvegicus; experiment: Blood pressure potency in rat relative to PGE1 (100); type: functional; summary of the method: as §3
Gerbillinae [22] = experiment: Gerbil colon stimulation relative to PGE1 (100); Range from (0.1-0.3); type: functional; summary of the method: as §2
Rattus norvegicus [23] = species: Rattus norvegicus; experiment: Blood pressure potency in rat relative to PGE1 (100); value ranges from (0.1-0.3); type: functional; summary of the method: as §3
Gerbillinae [24] = experiment: Gerbil colon stimulation relative to PGE1 (100); Range from (32-100); type: functional; summary of the method: as §2
Gerbillinae [25] = experiment: Gerbil colon stimulation relative to PGE1 (100); Range is between (0.1-0.3); type: functional; summary of the method: as §2
Rattus norvegicus [26] = experiment: In vivo urinary excretion of PGF2-alpha metabolite in rats, when administered sc (1 mg/rat) urinary excretion on day 1 Range is between (31.9-155).; type: functional, Urine
Rattus norvegicus [27] = experiment: In vivo urinary excretion of PGF2-alpha metabolite in rats, when administered sc (1 mg/rat) urinary excretion on day 2 Range is between (2.2-5.6).; type: functional, Urine
Gerbillinae [28] = experiment: Gerbil colon stimulation relative to PGE1 (100); Range from (1-3); type: functional; summary of the method: as §2
Rattus norvegicus [29] = species: Rattus norvegicus; experiment: Blood pressure potency in rat relative to PGE1 (100); value ranges from( 0.1-0.3); type: functional; summary of the method: as §3

Row | Compound | Hydrolysis (Homo sapiens [1]) [%] | Hydrolysis (Monkey [3]) [%] | Hydrolysis (Sus scrofa [4]) [%] | Hydrolysis (Rattus norvegicus [5]) [%] | Hydrolysis (Sus scrofa [7]) [%] | Hydrolysis (Monkey [8]) [%] | Hydrolysis (Homo sapiens [9]) [%] | Cross reaction [10] [%] | Hydrolysis (Rattus norvegicus [12]) [%] | also measured
1 | CCCCC[C@H](O)/C=C/C1[C@@H]2C[C@@H](O)[C@H]1C/C=C\CCCC(=O)O2 (some centres undefined) | 0.6 | 2.4 | 28.3 | 43 | 100 | 15.5 | 0.2 | 0.09 | 80.6 | Urinary excretion (Rattus norvegicus [2]): 27.2 µg; Relative potency (Gerbillinae [6]): 0.3; Urinary excretion (Rattus norvegicus [11]): 1.6 µg; Relative potency (Rattus norvegicus [13]): 0.3
2 | O=C1CCC/C=C\C[C@@H]2C(/C=C\[C@@H](COc3ccccc3)O1)[C@H](O)C[C@@H]2O (some centres undefined) | – | – | – | – | – | – | – | – | – | Relative potency (Gerbillinae [14]): 0.1; Relative potency (Rattus norvegicus [15]): inactive; Relative potency (Rattus norvegicus [16]): Toxic
3 | CCCCC[C@H](O)/C=C/[C@@H]1[C@@H](C/C=C\CCCC(=O)O)[C@@H](O)C[C@H]1O [DINOPROST] | 100 | 100 | 100 | 100 | 100 | 100 | 100 | 100 | 100 | Urinary excretion (Rattus norvegicus [17]): 14.5 µg; Urinary excretion (Rattus norvegicus [18]): 252 µg
4 | CCCCC[C@@H](/C=C/C1[C@H](O)C[C@H](O)[C@@H]1C/C=C\CCCC(=O)O)OC(C)=O (some centres undefined) | 6.8 | 3.6 | 59.1 | 18 | 85 | 9.4 | 3.3 | 2.4 | 25.7 | –
5 | CCCCC[C@H](O)/C=C/C1C(=O)C[C@@H]2OC(=O)CCC/C=C\C[C@H]12 (some centres undefined) | – | – | – | – | – | – | – | – | – | Relative potency (Rattus norvegicus [19]): 10; Relative potency (Gerbillinae [20]): 0.3
6 | CCCCC[C@@H]1/C=C\C2CCC(=O)[C@@H]2C/C=C\CCCC(=O)O1 (some centres undefined) | – | – | – | – | – | – | – | – | – | Relative potency (Rattus norvegicus [21]): <0.1; Relative potency (Gerbillinae [22]): 0.1
7 | CCCCC[C@@H]1/C=C\C2C(=O)CC(O)[C@@H]2C/C=C\CCCC(=O)O1 (some centres undefined) | – | – | – | – | – | – | – | – | – | Relative potency (Rattus norvegicus [23]): 0.1; Relative potency (Gerbillinae [22]): 0.1
8 | CCCCC(C)(C)[C@H](O)/C=C/C1[C@H](O)C[C@@H]2OC(=O)CCC/C=C\C[C@H]12 (some centres undefined) | – | – | – | – | – | – | – | – | – | Relative potency (Rattus norvegicus [23]): 0.1; Relative potency (Gerbillinae [24]): 32
9 | CCCCC[C@@H]1/C=C\C2[C@H](O)C[C@H](O)[C@@H]2C/C=C\CCCC(=O)O1 (some centres undefined) | 57.9 | 8.4 | 55.3 | 51.4 | 75.6 | 41.7 | 55.6 | 0.9 | 58.7 | Relative potency (Gerbillinae [25]): 0.1; Relative potency (Rattus norvegicus [21]): <0.1; Urinary excretion (Rattus norvegicus [26]): 77.1 µg; Urinary excretion (Rattus norvegicus [27]): 3.9 µg
10 | CCCCC[C@](C)(O)/C=C/C1[C@H](O)C[C@@H]2OC(=O)C(F)(F)CC/C=C\C[C@H]12 (some centres undefined) | – | – | – | – | – | – | – | – | – | Relative potency (Gerbillinae [28]): 1; Relative potency (Rattus norvegicus [29]): 0.1
